Assay results of several laboratories.
Compare with care: the assays were run in different laboratories. Values after ≈ are worked out from the molar mass of the structure shown.

Structure (SMILES) | organism | assay | system | conditions | endpoint | result
CC1(C)S[C@@H]2[C@H](NC(=O)[C@H](N)c3ccc(O)cc3)C(=O)N2[C@H]1C(=O)O | Escherichia coli | microbial growth, disc diffusion | – | 100 µg/mL, 24 h | inhibition zone | 20 mm
CC(O)CSc1nnc(-c2cc3ccccc3o2)n1-c1ccccc1 (stereo not shown) | Staphylococcus aureus | microbial growth, disc diffusion | – | 25 µg/disc | inhibition zone | 11.3 mm
CC(C)(O/N=C(\C(=O)N[C@@H]1C(=O)N2C(C(=O)[O-])=C(C[n+]3ccccc3)CS[C@H]12)c1csc(N)n1)C(=O)O | Escherichia coli | microbial growth, disc diffusion | – | 2000 µg/mL, 24 h | inhibition zone | 5 mm
O=C(O)c1cn(C2CC2)c2cc(N3CCNCC3)c(F)cc2c1=O | Escherichia coli | microbial growth, disc diffusion | – | 100 µg/mL, 24 h | inhibition zone | 25 mm
CC(O)CSc1nnc(Cn2cnc3c2c(=O)n(C)c(=O)n3C)n1-c1ccccc1 (stereo not shown) | Escherichia coli | microbial growth, disc diffusion | – | 25 µg/disc | inhibition zone | 11 mm
C[C@@H](O)[C@H]1C(=O)N2C(C(=O)O)=C(SCCN=CN)C[C@H]12 | Escherichia coli | microbial growth, disc diffusion | – | 2000 µg/mL, 24 h | inhibition zone | 18.5 mm
CO/N=C(\C(=O)N[C@@H]1C(=O)N2C(C(=O)O)=C(COC(C)=O)CS[C@H]12)c1csc(N)n1 | Escherichia coli | microbial growth, broth dilution | – | clinical isolate | MIC90 | 64 µg/mL (≈ 141 µM)
CO/N=C(\C(=O)N[C@@H]1C(=O)N2C(C(=O)O)=C(CSC(=O)c3ccco3)CS[C@H]12)c1csc(N)n1 | Staphylococcus aureus | microbial killing | CVCC546 | 18 h | MBC | 2 µg/mL
CC(O)CSc1nnc(-c2cc3c(ccc4ccccc43)o2)n1-c1ccccc1 (stereo not shown) | Escherichia coli | microbial growth, disc diffusion | – | 25 µg/disc | inhibition zone | 15.7 mm
C=C/C=C(\C)CC[C@H]1C[C@@H](O)CC(=O)O1 | Staphylococcus aureus | microbial growth, broth dilution | ATCC6538P | – | MIC | 256 µg/mL (≈ 1220 µM)
